Experimental data: ChEMBL document CHEMBL1811862, “Ieodomycins A-D, antimicrobial fatty acids from a marine Bacillus sp” (2011)
Converted amounts (≈) assume the structure as drawn.

Key:
Assay type in all cases: functional
[1] = system: Bacillus subtilis; assay: Antimicrobial activity against Bacillus subtilis KCTC 1021 after 24 hrs by broth dilution method; details: KCTC 1021, 24 h
Outline: (§1)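 Twofold serial dilutions in nutrient broth (0.5–512.0 μg/mL) in microtiter plates. An overnight culture was adjusted to 1.5 × 10⁸ cfu/mL against the 0.5 McFarland standard and added to each dilution. Plates were incubated 24 h at 37 °C. MIC was the lowest concentration giving no visible growth (turbidity).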

[2] = system: Escherichia coli; assay: Antimicrobial activity against Escherichia coli KCTC 1923 after 24 hrs by broth dilution method; details: KCTC 1923, 24 h; outline: as §1
[3] = system: Saccharomyces cerevisiae; assay: Antimicrobial activity against Saccharomyces cerevisiae KCTC 7913 after 48 hrs by broth dilution method; details: KCTC 7913, 48 h
Outline: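 Yeast maltose broth, with twofold serial dilutions spanning 0.5–512.0 μg/mL in microtiter plates. An overnight yeast culture was adjusted to 1.5 × 10⁸ cfu/mL by the 0.5 McFarland standard and added to each well. Plates were held 48 h at 30 °C. MIC was the lowest concentration without visible turbidity.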

MIC [1] [µg/mL]	MIC [2] [µg/mL]	MIC [3] [µg/mL]	Compound
32 (≈ 132 µM)	32 (≈ 132 µM)	256 (≈ 1060 µM)	C=C/C=C(\C)CC[C@@H](O)C[C@H](O)CC(=O)OC [IEODOMYCIN A]
32 (≈ 152 µM)	32 (≈ 152 µM)	256 (≈ 1220 µM)	C=C/C=C(\C)CC[C@@H]1C[C@H](O)CC(=O)O1 [IEODOMYCIN B]
32 (≈ 140 µM)	32 (≈ 140 µM)	256 (≈ 1120 µM)	C[C@@H](O)CCC/C=C/C=C/[C@@H](O)CC(=O)O [IEODOMYCIN C]
32 (≈ 174 µM)	32 (≈ 174 µM)	256 (≈ 1390 µM)	C[C@@H](O)CCC/C=C/C=C/C(=O)O [IEODOMYCIN D]
